Experimental data published in ChEMBL document CHEMBL1148400, “Synthesis of nitro esters of prednisolone, new compounds combining pharmacological properties of both glucocorticoids and nitric oxide” (J Med Chem, 2004).
Converted amounts (≈) assume the structure as drawn.

Columns and labels:
[1] = molecular target: T1, Glucocorticoid receptor (Homo sapiens) (UniProt P04150); assay: Displacement of [3H]dexamethasone from glucocorticoid receptor of human blood mononuclear cells at 1 uM
T1 sequence (whole entry): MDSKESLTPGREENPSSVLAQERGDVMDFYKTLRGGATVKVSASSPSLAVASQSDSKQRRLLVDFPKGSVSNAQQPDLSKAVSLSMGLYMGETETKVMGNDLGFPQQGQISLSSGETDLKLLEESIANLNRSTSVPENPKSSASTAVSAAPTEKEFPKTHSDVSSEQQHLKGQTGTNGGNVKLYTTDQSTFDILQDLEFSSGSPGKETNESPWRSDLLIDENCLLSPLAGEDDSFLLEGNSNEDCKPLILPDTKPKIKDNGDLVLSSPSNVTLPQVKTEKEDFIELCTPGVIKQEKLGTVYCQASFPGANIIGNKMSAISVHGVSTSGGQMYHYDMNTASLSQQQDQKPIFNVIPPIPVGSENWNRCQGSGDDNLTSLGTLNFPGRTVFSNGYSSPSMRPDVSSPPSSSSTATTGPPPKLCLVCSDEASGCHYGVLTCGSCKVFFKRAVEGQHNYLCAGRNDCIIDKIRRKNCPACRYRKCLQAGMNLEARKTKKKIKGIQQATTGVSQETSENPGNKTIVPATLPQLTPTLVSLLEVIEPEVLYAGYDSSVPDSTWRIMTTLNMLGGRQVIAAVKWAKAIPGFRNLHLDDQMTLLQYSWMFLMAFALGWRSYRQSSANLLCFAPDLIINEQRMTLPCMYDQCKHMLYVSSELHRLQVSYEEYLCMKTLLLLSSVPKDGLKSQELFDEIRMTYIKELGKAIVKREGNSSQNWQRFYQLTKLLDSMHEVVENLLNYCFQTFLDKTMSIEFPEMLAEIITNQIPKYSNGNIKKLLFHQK
Procedure, shortened: (§1)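 PBMC isolated from human blood by histopaque gradient; 1×10^6 cells in RPMI with 1% glutamine given 50 nM [3H]dexamethasone plus compound at 1 μM (from 10 mM DMSO stock; control 0.1% DMSO), 1 h at 37 °C. Four ice-cold PBS washes, bound label by scintillation minus nonspecific binding; fmol/mL and % specific displacement; n = 3.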

[2] = molecular target: T1, Glucocorticoid receptor (Homo sapiens); assay: Inhibition of [3H]dexamethasone binding to glucocorticoid receptor of human blood mononuclear cells; procedure, shortened: as §1
[3] = Water solubility was determined; format: ADME
Procedure, shortened: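 Excess compound stirred in pH 7.4 phosphate buffer 3 h (25 °C), filtered 0.45 μm; saturated solution absorbance read at each compound's UV maximum and concentration derived against a standard solution; reported in mM.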

Mus musculus = species on record: Mus musculus; assay: Compound was tested for the inhibition of neutrophil (PMN) extravasation in the zymosan-induced peritonitis mouse; format: functional; parameters: unit: PMN per peritoneal cavity
Procedure, shortened: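 Mice dosed i.p. at 13.8 μmol/kg (equimolar to 5 mg/kg prednisolone) 1 h before i.p. zymosan (1 mg in 0.5 mL saline); vehicle peanut oil. Polymorphonuclear cells recruited per peritoneal cavity counted at 4 h; % inhibition vs vehicle group; mean ± SEM, n = 5 mice/group; ANOVA with Bonferroni.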

| SMILES | Displacement [1] [%] | [3H]dexamethasone bound [2] [fmol/mL] | solubility [3] [µM] | Activity (Mus musculus) |
| --- | --- | --- | --- | --- |
| C[C@]12C=CC(=O)C=C1CCC1C2[C@@H](O)C[C@@]2(C)C1CC[C@]2(O)C(=O)COC(=O)c1ccc(CO)cc1 (some centres undefined) | 57 | 5.3 | – | – |
| C[C@]12C=CC(=O)C=C1CCC1C2[C@@H](O)C[C@@]2(C)C1CC[C@]2(O)C(=O)COC(=O)CN1CCN(CCO[N+](=O)[O-])CC1 (some centres undefined) | 66 | 4.2 | 21300 (≈ 12300 µg/mL) | 9000000 |
| C[C@]12C=CC(=O)C=C1CCC1C2[C@@H](O)C[C@@]2(C)C1CC[C@]2(O)C(=O)COC(=O)CN1CCN(CCCO[N+](=O)[O-])CC1 (some centres undefined) | 83 | 2.1 | 53300 (≈ 31400 µg/mL) | 7800000 |
| C[C@]12C=CC(=O)C=C1CCC1C2[C@@H](O)C[C@@]2(C)C1CC[C@]2(O)C(=O)COC(=O)CCCO[N+](=O)[O-] (some centres undefined) | 87 | 1.6 | – | 9100000 |
| C[C@]12C=CC(=O)C=C1CC[C@@H]1[C@@H]2[C@@H](O)C[C@@]2(C)[C@H]1CC[C@]2(O)C(=O)CO [PREDNISOLONE] | 56 | 5.5 | 270 (≈ 97.3 µg/mL) | – |
| C[C@]12C=CC(=O)C=C1CCC1C2[C@@H](O)C[C@@]2(C)C1CC[C@]2(O)C(=O)COC(=O)c1ccc(CO[N+](=O)[O-])cc1 (some centres undefined) | 47 | 6.6 | 7 (≈ 3.78 µg/mL) | 4100000 |
| C[C@]12C=CC(=O)C=C1CCC1C2[C@@H](O)C[C@@]2(C)C1CC[C@]2(O)C(=O)COC(=O)CN1CCC(CCCO[N+](=O)[O-])CC1 (some centres undefined) | 81 | 2.3 | 150 (≈ 88.3 µg/mL) | – |

Now from value to compound, other results behind:

| Displacement [1] [%] | [3H]dexamethasone bound [2] [fmol/mL] | solubility [3] [µM] | SMILES | Activity (Mus musculus) |
| --- | --- | --- | --- | --- |
| 30 | 8.7 | – | C[C@]12C=CC(=O)C=C1CCC1C2[C@@H](O)C[C@@]2(C)C1CC[C@]2(O)C(=O)COC(=O)c1ccccc1CO[N+](=O)[O-] (some centres undefined) | – |
| – | 19.8 | – | C[C@]12C=CC(=O)C=C1CCC1C2[C@@H](O)C[C@@]2(C)C1CC[C@]2(O)C(=O)COC(=O)c1cccc(CO[N+](=O)[O-])c1 (some centres undefined) | – |
| 86 | 1.7 | 710 (≈ 408 µg/mL) | C[C@]12C=CC(=O)C=C1CCC1C2[C@@H](O)C[C@@]2(C)C1CC[C@]2(O)C(=O)COC(=O)CN1CCC(CCO[N+](=O)[O-])CC1 (some centres undefined) | – |
